Results reported in ChEMBL document CHEMBL1152478, “Design, synthesis, and antifungal activity of triazole and benzotriazole derivatives” (2009).
≈ marks a conversion by molar mass, not a printed value.

Tests used:
Format in all cases: functional
[1] = tested on: Trichophyton mentagrophytes; test: Antifungal activity against Trichophyton mentagrophytes after 48 hrs by agar dilution method
Summary of the method: (§1)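 Clinical isolates, purified and subcultured on SC, SCC and PDA media before testing. Compounds were dissolved as DMSO stocks and diluted into solid medium (PDA) for agar dilution. Inocula for molds and yeast came from 2- to 7-day mature colonies. The read-out was the minimum inhibitory concentration (MIC).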

Microsporum canis = test: Antifungal activity against Microsporum canis after 48 hrs by agar dilution method; summary of the method: as §1
Trichophyton rubrum = test: Antifungal activity against Trichophyton rubrum after 48 hrs by agar dilution method; summary of the method: as §1
Epidermophyton floccosum = test: Antifungal activity against Epidermophyton floccosum after 48 hrs by agar dilution method; summary of the method: as §1
Candida albicans = test: Antifungal activity against Candida albicans after 48 hrs by agar dilution method; summary of the method: as §1

Which results are given for CCCCCn1cncn1?
MIC [1]: 64 µg/mL (≈ 460 µM); MIC (Microsporum canis): 64 µg/mL (≈ 460 µM); MIC (Trichophyton rubrum): 64 µg/mL (≈ 460 µM); MIC (Epidermophyton floccosum): 64 µg/mL (≈ 460 µM)

With CCCCCCCCn1nnc2ccccc21 as the molecule, how does the MIC [1] read?
Its MIC is 64 µg/mL (≈ 277 µM).

What about the MIC (Microsporum canis) of the same molecule?
The MIC was 64 µg/mL (≈ 277 µM).

What about the MIC (Trichophyton rubrum) of the same molecule?
Its MIC is 64 µg/mL (≈ 277 µM).

And the MIC (Epidermophyton floccosum)?
The MIC was 32 µg/mL (≈ 138 µM).

For COc1ccc(C(c2ccccc2)(c2ccccc2)n2nnc3ccccc32)cc1, which MIC [1] is on record?
Its MIC is 64 µg/mL (≈ 163 µM).

What about the MIC (Trichophyton rubrum) of the same molecule?
Its MIC is 64 µg/mL (≈ 163 µM).

What about the MIC (Epidermophyton floccosum) of the same molecule?
The MIC was 64 µg/mL (≈ 163 µM).

How did the MIC [1] turn out when CCCCCCCCn1cncn1 was run?
Its MIC is 16 µg/mL (≈ 88.3 µM).

And the MIC (Candida albicans)?
The MIC was 16 µg/mL (≈ 88.3 µM).

And the MIC (Microsporum canis)?
Its MIC is 16 µg/mL (≈ 88.3 µM).

What about the MIC (Trichophyton rubrum) of the same molecule?
The MIC was 16 µg/mL (≈ 88.3 µM).

And the MIC (Epidermophyton floccosum)?
Its MIC is 8 µg/mL (≈ 44.1 µM).

Which results are given for c1ccc(C(c2ccccc2)(c2ccccc2)n2cncn2)cc1?
MIC [1]: 32 µg/mL (≈ 103 µM); MIC (Microsporum canis): 64 µg/mL (≈ 206 µM); MIC (Trichophyton rubrum): 64 µg/mL (≈ 206 µM); MIC (Epidermophyton floccosum): 1 µg/mL (≈ 3.21 µM)

How did the MIC [1] turn out when CCCCCn1nnc2ccccc21 was run?
The MIC was 32 µg/mL (≈ 169 µM).

What about the MIC (Candida albicans) of the same molecule?
The MIC was 32 µg/mL (≈ 169 µM).

What about the MIC (Microsporum canis) of the same molecule?
Its MIC is 16 µg/mL (≈ 84.5 µM).

And the MIC (Trichophyton rubrum)?
Its MIC is 32 µg/mL (≈ 169 µM).

What about the MIC (Epidermophyton floccosum) of the same molecule?
Its MIC is 16 µg/mL (≈ 84.5 µM).

Which results are given for COc1ccc(C(c2ccccc2)(c2ccccc2)n2cncn2)cc1?
MIC [1]: 16 µg/mL (≈ 46.9 µM); MIC (Microsporum canis): 32 µg/mL (≈ 93.7 µM); MIC (Trichophyton rubrum): 32 µg/mL (≈ 93.7 µM); MIC (Epidermophyton floccosum): 8 µg/mL (≈ 23.4 µM)

What does the source list for COc1ccc(C(c2ccccc2)(c2ccc(OC)cc2)n2nnc3ccccc32)cc1?
MIC [1]: 64 µg/mL (≈ 152 µM); MIC (Trichophyton rubrum): 32 µg/mL (≈ 75.9 µM)

Which results are given for c1ccc(C(c2ccccc2)(c2ccccc2)n2nnc3ccccc32)cc1?
MIC (Candida albicans): 64 µg/mL (≈ 177 µM); MIC (Trichophyton rubrum): 64 µg/mL (≈ 177 µM); MIC (Epidermophyton floccosum): 64 µg/mL (≈ 177 µM)

For Clc1ccccc1C(c1ccccc1)(c1ccccc1)n1ccnc1 [CLOTRIMAZOLE], which MIC [1] is on record?
The MIC was 0.05 µg/mL (≈ 0.145 µM).

And the MIC (Candida albicans)?
The MIC was 4 µg/mL (≈ 11.6 µM).

What about the MIC (Microsporum canis) of the same molecule?
The MIC was 0.065 µg/mL (≈ 0.188 µM).

And the MIC (Trichophyton rubrum)?
Its MIC is 0.5 µg/mL (≈ 1.45 µM).

What about the MIC (Epidermophyton floccosum) of the same molecule?
Its MIC is 4 µg/mL (≈ 11.6 µM).

How did the MIC [1] turn out when OC(Cn1cncn1)(Cn1cncn1)c1ccc(F)cc1F [FLUCONAZOLE] was run?
Its MIC is 1 µg/mL (≈ 3.27 µM).

And the MIC (Candida albicans)?
Its MIC is 32 µg/mL (≈ 104 µM).

What about the MIC (Microsporum canis) of the same molecule?
Its MIC is 16 µg/mL (≈ 52.2 µM).

What about the MIC (Trichophyton rubrum) of the same molecule?
Its MIC is 32 µg/mL (≈ 104 µM).

And the MIC (Epidermophyton floccosum)?
The MIC was 0.25 µg/mL (≈ 0.816 µM).
